In ChEMBL document CHEMBL5653614, “Rescue of fragile X syndrome phenotypes in Fmr1 KO mice by the small-molecule PAK inhibitor FRAX486” (Proc Natl Acad Sci U S A, 2013):
Calls of active or inactive are those of the source. The calls are words filed in the database; no cut-off is given here.

How the values were obtained:
[1] = biological target: Serine/threonine-protein kinase PAK 3 (Homo sapiens, UniProt O75914); test: Inhibition of PAK3 (unknown origin) by Z'-LYTE functional assay
Summary of the method: (§1)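 Full-length PAK isoforms phosphorylating an optimized peptide substrate in a Z-LYTE biochemical kinase assay, 10-point inhibitor titration. Duplicates (n = 2, mean ± SEM) plotted semilog; IC50 from a variable-slope sigmoidal dose–response fit.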

[2] = biological target: Serine/threonine-protein kinase PAK 4 (Homo sapiens, UniProt O96013); test: Inhibition of PAK4 (unknown origin) by Z'-LYTE functional assay; summary of the method: as §1
[3] = Tmax in FVB.129P2 mouse plasma at 20 mg/kg,sc by LC-MS/MS analysis; assay type: ADME, organism-based
Summary of the method: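 WT FVB.129P2 mice received a single s.c. injection of 20 mg/kg FRAX486 in 20% (wt/vol) hydroxypropyl-β-cyclodextrin. Blood was collected at time points from 15 min to 24 h, n = 2–3 per point. Plasma drug levels were quantified by LC-MS/MS and reported as mean ± SEM.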

[4] = Drug concentration in FVB.129P2 mouse plasma at 20 mg/kg,sc and measured upto 18 hrs by LC-MS/MS analysis; assay type: ADME, organism-based
Summary of the method: (§2)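 WT FVB.129P2 mice got one s.c. injection of 20 mg/kg (2 mg/mL in 20% hydroxypropyl-β-cyclodextrin). Blood and forebrain were collected at time points from 15 min to 24 h. Forebrain was weighed, snap-frozen and homogenized in 2 volumes of cold PBS. Drug quantified by LC-MS/MS. n = 2–3, mean ± SEM.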

[5] = Drug concentration in FVB.129P2 mouse brain at 20 mg/kg,sc and measured after 1 hrs by LC-MS/MS analysis; assay type: ADME, organism-based; details: read-out: Ct; summary of the method: as §2
Mus musculus [6] = test: Protective activity in Fmr1 knockout FVB.129P2-Fmr1tm1Cgr/J mouse assessed as decrease in apical dendritic spine density in layer II/III pyramidal neurons segment 3 at 20 mg/kg, sc and measured after 8 hrs by Golgi-Cox technique analysis; assay type: functional, organism-based
Summary of the method: (§3)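 Adult male WT and Fmr1 KO FVB mice given 20 mg/kg s.c. or vehicle; brains collected 8 h later and Golgi stained. Apical dendrites of layer II/III pyramidal neurons in temporal cortex, originating 50–100 µm from the soma, were divided into ten 10-µm segments and spines counted. 40–60 neurons from 4–6 mice per group; one-way ANOVA.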

Mus musculus [7] = test: Protective activity in Fmr1 knockout FVB.129P2-Fmr1tm1Cgr/J mouse assessed as decrease in apical dendritic spine density in layer II/III pyramidal neurons segment 4 at 20 mg/kg, sc and measured after 8 hrs by Golgi-Cox technique analysis; assay type: functional, organism-based; summary of the method: as §3
Mus musculus [8] = test: Protective activity in Fmr1 knockout FVB.129P2-Fmr1tm1Cgr/J mouse assessed as decrease in apical dendritic spine density in layer II/III pyramidal neurons segment 7 at 20 mg/kg, sc and measured after 8 hrs by Golgi-Cox technique analysis; assay type: functional, organism-based; summary of the method: as §3
Mus musculus [9] = test: Protective activity in Fmr1 knockout FVB.129P2-Fmr1tm1Cgr/J mouse assessed as decrease in apical dendritic spine density in layer II/III pyramidal neurons segment 8 at 20 mg/kg, sc and measured after 8 hrs by Golgi-Cox technique analysis; assay type: functional, organism-based; summary of the method: as §3
Mus musculus [10] = test: Protective activity in Fmr1 knockout FVB.129P2-Fmr1tm1Cgr/J mouse assessed as change in basal dendritic spine density in cortical neuron at 20 mg/kg, sc and measured after 8 hrs by Golgi-Cox technique analysis; assay type: functional, organism-based; details: Cortical neurone
Mus musculus [11] = test: Anti-seizure activity against 124dB loud auditory stimulus induced Fmr1 knockout FVB.129P2-Fmr1tm1Cgr/J mouse model of audiogenic seizure assessed as decrease in sound-induced seizure at 20 mg/kg,sc for 8 hrs followed by audiogenic seizure induction by audiogenic seizure assay (Rvb=100%); assay type: functional; parameters: scale not given: the % may be the effect or the level left
Summary of the method: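 Adult male mice (10–17 wk). Single s.c. dose (0, 10, 20 or 30 mg/kg) in 20% (wt/vol) hydroxypropyl-β-cyclodextrin vehicle; AGS induced 8 h later. Mouse acclimated 2 min in a clear acrylic two-chamber box, then exposed to a 124 dB sound. Scored as percentage of animals showing each sequential phase (wild running, seizure, death by respiratory arrest); χ2 test against vehicle.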

Mus musculus [12] = test: Protective activity in Fmr1 knockout FVB.129P2-Fmr1tm1Cgr/J mouse model of Fragile X syndrome assessed as decrease in stereotypy count at 20 mg/kg, sc for 5 days by open field assay; assay type: functional, organism-based; details: time 5.0 day
Summary of the method: (§4)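 Adult male WT and Fmr1 KO mice dosed s.c. at 20 mg/kg or vehicle for 5 d; tested 4–5.5 h after dosing. Single mouse in a novel open field for 30 min, tracked by infrared sensors in 1-min bins; bar-graph values averaged over minutes 18–30. Mice beyond 2 SD in total distance, or immobile for 5 consecutive minutes, were excluded.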

Mus musculus [13] = test: Protective activity in FVB.129P2-Pde6b+ Tyr c-ch/AntJ wild type mouse assessed as decrease in counterclockwise revolutions at 20 mg/kg, sc for 5 days by open field assay; assay type: functional, organism-based; details: time 5.0 day; summary of the method: as §4
Mus musculus [14] = test: Protective activity in Fmr1 knockout FVB.129P2-Fmr1tm1Cgr/J mouse model of Fragile X syndrome assessed as balance on accelerating rotarod at 20 mg/kg, sc and measured for 4 to 5.25 hrs by rotarod test; assay type: functional, organism-based; details: time 4-5.25 hrs
Summary of the method: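 Adult male WT and Fmr1 KO mice tested 4–5.5 h after s.c. 20 mg/kg or vehicle. Latency to fall or jump off the rotating cylinder recorded (max 3 min). Three trials per mouse, 30–40 min apart; per-mouse average latency compared.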

Serine/threonine-protein kinase PAK 4, sequence (O96013 whole entry): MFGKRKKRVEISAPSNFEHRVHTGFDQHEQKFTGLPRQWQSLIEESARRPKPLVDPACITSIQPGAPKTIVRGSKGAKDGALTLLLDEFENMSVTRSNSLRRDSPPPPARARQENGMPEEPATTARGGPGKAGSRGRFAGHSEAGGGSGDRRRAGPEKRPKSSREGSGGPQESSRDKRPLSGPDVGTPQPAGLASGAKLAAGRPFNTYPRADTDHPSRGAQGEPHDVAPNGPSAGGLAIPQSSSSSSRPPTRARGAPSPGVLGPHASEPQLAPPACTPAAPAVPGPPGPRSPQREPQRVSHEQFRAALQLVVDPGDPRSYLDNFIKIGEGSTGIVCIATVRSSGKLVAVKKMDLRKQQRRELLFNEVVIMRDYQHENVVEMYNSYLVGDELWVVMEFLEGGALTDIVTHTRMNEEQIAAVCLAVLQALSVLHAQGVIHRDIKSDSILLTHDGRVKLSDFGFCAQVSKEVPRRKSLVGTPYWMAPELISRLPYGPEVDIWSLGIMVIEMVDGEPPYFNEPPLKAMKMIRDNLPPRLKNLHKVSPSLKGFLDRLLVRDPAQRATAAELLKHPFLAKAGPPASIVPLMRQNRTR
Serine/threonine-protein kinase PAK 3, sequence (O75914 whole entry, canonical isoform): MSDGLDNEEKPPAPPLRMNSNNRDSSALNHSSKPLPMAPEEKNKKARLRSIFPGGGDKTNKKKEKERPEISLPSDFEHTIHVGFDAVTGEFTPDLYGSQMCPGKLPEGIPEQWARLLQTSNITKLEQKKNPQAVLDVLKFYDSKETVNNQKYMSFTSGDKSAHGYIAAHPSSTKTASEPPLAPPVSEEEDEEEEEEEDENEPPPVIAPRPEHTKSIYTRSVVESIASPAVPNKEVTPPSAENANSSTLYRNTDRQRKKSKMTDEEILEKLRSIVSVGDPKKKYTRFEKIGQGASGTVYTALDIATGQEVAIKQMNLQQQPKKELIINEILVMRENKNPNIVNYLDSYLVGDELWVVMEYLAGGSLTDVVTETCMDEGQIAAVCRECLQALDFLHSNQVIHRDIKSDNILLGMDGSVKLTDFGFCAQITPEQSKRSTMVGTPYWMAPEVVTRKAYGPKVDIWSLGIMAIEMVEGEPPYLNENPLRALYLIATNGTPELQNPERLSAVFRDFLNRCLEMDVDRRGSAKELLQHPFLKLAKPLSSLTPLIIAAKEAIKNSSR

Structure (SMILES): CCn1c(=O)c(-c2ccc(Cl)cc2Cl)cc2cnc(Nc3ccc(N4CCNCC4)c(F)c3)nc21
- IC50 [1]: 55.3 nM
- IC50 [2]: 779 nM
- Tmax [3]: 15 min
- concentration at 18 h [4]: > 100 ng/mL
- concentration at 1 h [5]: 155 ng/g
- Activity (Mus musculus [6]): Active
- Activity (Mus musculus [7]): Active
- Activity (Mus musculus [8]): inactive
- Activity (Mus musculus [9]): inactive
- Activity (Mus musculus [10]): inactive
- Activity (Mus musculus [11]): 25%
- Activity (Mus musculus [12]): Active
- Activity (Mus musculus [13]): Active
- Activity (Mus musculus [14]): inactive
